Reference: PMC8829947 (ACS Omega, 2022)

Assays:
[1] = Zn2+ affinity by competition with colorimetric PAR assay; format: binding; details: for Kd: read-out: Kd,Zn2, PAR 100 μM, ZnSO4 10 μM, pH 7.5, 3 h at 25 °C
How it was run: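 The test compound was titrated into Chelex-100-treated 20 mM HEPES, 100 mM NaCl, pH 7.5, containing PAR 100 μM and ZnSO4 10 μM, then incubated 3 h at 25 °C. Zn2+ displacement from PAR was read as the fall in absorbance at 492 nm. Kd was estimated from the known PAR stability constant at pH 7.4.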

[2] = target: NDM-1 (Klebsiella pneumoniae, UniProt C7C422); assay: In vitro enzyme inhibition assay, purified recombinant NDM-1; format: biochemical
Chain of NDM-1 (C7C422 29-270, looked up, species assumed): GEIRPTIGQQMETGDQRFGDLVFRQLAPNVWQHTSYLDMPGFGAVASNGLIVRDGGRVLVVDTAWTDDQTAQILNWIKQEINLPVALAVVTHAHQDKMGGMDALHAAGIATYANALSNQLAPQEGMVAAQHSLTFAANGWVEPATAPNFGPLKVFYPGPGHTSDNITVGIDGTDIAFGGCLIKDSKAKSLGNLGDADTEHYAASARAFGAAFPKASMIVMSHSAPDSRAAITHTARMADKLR
How it was run: (§1)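 Purified recombinant enzyme at 4 nM was preincubated 5–10 min at RT with varying inhibitor concentrations. Buffer was 50 mM HEPES pH 7.5, 0.2% DMSO, 1% PEG 4000, with either 10 μM ZnSO4 or no zinc (Chelex-100-treated, 2 h, filtered). Reactions were started with nitrocefin (30 μM final, A490) or meropenem (50 μM final, A300) and followed 60 s. IC50 came from the linear portion of progress curves. Duplicates.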

[3] = system: E. coli expressing blaNDM-1; assay: Meropenem rescue concentration, antimicrobial susceptibility test; format: cell-based, Escherichia coli; details: for RC in MHB, NDM-1: rescue concentration at meropenem 2 μg/mL
How it was run: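 Checkerboard broth microdilution in Mueller–Hinton broth against E. coli carrying the plasmid-borne MBL gene. Meropenem used five 2-fold dilutions and the test compound six 2-fold dilutions, within 0.5–64 μg/mL; the test compound was dissolved in water or 50% methanol. Inoculum was adjusted to OD625 0.08–0.10, then diluted 200-fold. Incubation was 20 h static at 37 °C, read at OD600. RC is the compound concentration restoring susceptibility at meropenem 2 μg/mL. ≥2 replicates.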

[4] = target: VIM-2 (Escherichia coli, UniProt Q5U7L7); assay: In vitro enzyme inhibition assay, purified recombinant VIM-2; format: biochemical
How it was run: as §1

[5] = target: IMP-7; assay: In vitro enzyme inhibition assay, purified recombinant IMP-7; format: biochemical; details: read-out: IC50 IMP-7 - Zn; Zn2+-depleted (Chelex-100-treated) buffer
How it was run: as §1

[6] = system: A. baumannii ATCC 17978::pROTO2 (NDM-1); assay: Meropenem rescue and MIC, antimicrobial susceptibility test; format: cell-based, Acinetobacter baumannii; details: rescue concentration at meropenem 2 μg/mL
[7] = system: K. pneumoniae ATCC 33495::pGDP2 (NDM-1); assay: as above; format: cell-based, Klebsiella pneumoniae; details: rescue concentration at meropenem 2 μg/mL, MHB
[8] = IC50 NDM-1 + Zn, Zn2+-supplemented (10 μM) buffer
[9] = IC50 NDM-1 - Zn, Zn2+-depleted (Chelex-100-treated) buffer

SMILES | Kd [1] [µM] | IC50 [2, 8] [µM] | IC50 [2, 9] [µM] | RC in MHB, NDM-1 [3] [µg/mL] | IC50 [4] [µM] | IC50 [5] [µM] | RC in MHB, A. baumannii ATCC 17978::pROTO2 (NDM-1) [6] | RC in MHB, K. pneumoniae ATCC 33495::pGDP2 (NDM-1) [7] [μg/mL] | Zn2+ affinity (in words) ([1]; outside the detection range of the assay, estimated) | rescue concentration (RC), biological activity ([3]; meropenem 2 μg/mL, resistant E. coli, MBL not given) [μg/mL]
N[C@@H](CN[C@@H](CN[C@@H](Cc1ccc(OP(=O)(O)O)cc1)C(=O)O)C(=O)O)C(=O)O (mixture of isomers) [Compound 21, (S)-2-Amino-3-(((S)-1-carboxy-2-(((S)-1-carboxy-2-(4-(phosphonooxy)phenyl)ethyl)amino)ethyl)amino)propanoic Acid] | 0.0108 ± 0.0081 | 54 ± 5.6 | 25.1 ± 8.3 | 64 |  |  |  |  |  | 
NC(Cc1ccc(O)cc1)C(=O)N[C@@H](CN[C@@H](CN[C@@H](CC(=O)O)C(=O)O)C(=O)O)C(=O)O (stereo in doubt) [Compound 2, ((S)-2-(((S)-2-((R)-2-Amino-3-(4-hydroxyphenyl)propanamido)-2-carboxyethyl)amino)-2-carboxyethyl)-L-aspartic Acid] | 0.0014 ± 0.00056 | > 100 | > 500 | >64 |  |  |  |  |  | 
N[C@@H](CN[C@@H](CNC(CS)C(=O)O)C(=O)O)C(=O)O (stereo in doubt) [Compound 11, (S)-2-Amino-3-(((S)-1-carboxy-2-(((S)-1-carboxy-2-mercaptoethyl)amino)ethyl)amino)propanoic Acid] | 0.0002 ± 5e-05 | 15.6 ± 0.2 | 21.5 ± 0.8 | 32 | 22 ± 1 | 328 ± 15 |  |  |  | 
N[C@@H](CN[C@@H](CNC(CS)C(=O)O)C(=O)O)C(=O)O (stereo in doubt) [Compound 12, (S)-2-Amino-3-(((S)-1-carboxy-2-(((R)-1-carboxy-2-mercaptoethyl)amino)ethyl)amino)propanoic Acid] | 0.0044 ± 0.0018 | 404 ± 18.2 | 5.8 ± 0.5 | 32 |  |  |  |  |  | 
CC(C)(S)C(NC[C@H](NC[C@H](N)C(=O)O)C(=O)O)C(=O)O (stereo in doubt) [Compound 14, (R)-2-(((S)-2-(((S)-2-Amino-2-carboxyethyl)amino)-2-carboxyethyl)amino)-3-mercapto-3-methylbutanoic Acid] | 0.0026 ± 0.0004 | 112 ± 4.8 | 185 ± 7.8 | 32 | 246 ± 17 | > 500 |  |  |  | 
NCC(=O)N[C@@H](CN[C@@H](CN[C@@H](CC(=O)O)C(=O)O)C(=O)O)C(=O)O [Compound 1, ((S)-2-(((S)-2-(2-Aminoacetamido)-2-carboxyethyl)amino)-2-carboxyethyl)-L-aspartic Acid] | 0.0199 ± 0.0032 | > 100 | > 500 | >64 |  |  |  |  |  | 
CN[C@@H](CN[C@@H](CN[C@@H](CC(=O)O)C(=O)O)C(=O)O)C(=O)O [Compound 3, ((S)-2-Carboxy-2-(((S)-2-carboxy-2-(methylamino)ethyl)amino) Ethyl)-L-aspartic Acid] | 0.0087 ± 0.0009 | 95.3 ± 3 | > 500 |  |  |  |  |  |  | 
Cc1ccc(SC[C@@H](N)CN[C@@H](CN[C@@H](CC(=O)O)C(=O)O)C(=O)O)cc1 [Compound 5, ((S)-2-(((S)-2-Amino-3-(P-tolylthio)propyl)amino)-2-carboxyethyl)-L-aspartic Acid] | 0.0014 ± 0.00056 | 104 ± 2 | 97.2 ± 34.2 | 32 |  |  |  |  |  | 
CCCSC[C@@H](N)CN[C@@H](CN[C@@H](CC(=O)O)C(=O)O)C(=O)O [Compound 7, ((S)-2-(((S)-2-Amino-3-(propylthio)propyl)amino)-2-carboxyethyl)-L-aspartic Acid] | 0.109 ± 0.04 | 29.2 ± 1 | > 500 | >64 |  |  |  |  |  | 
N[C@@H](CN[C@@H](CN[C@@H](CC(=O)O)C(=O)O)C(=O)O)CSCCO [Compound 8, ((S)-2-(((S)-2-Amino-3-((2-hydroxyethyl)thio)propyl)amino)-2-carboxyethyl)-L-aspartic Acid] | 0.06 ± 0.013 | > 250 | > 500 | 64 |  |  |  |  |  | 
N[C@@H](CN[C@@H](CN[C@@H](CC(=O)O)C(=O)O)CSc1ccccc1)C(=O)O [Compound 9, ((S)-2-(((S)-2-Amino-2-carboxyethyl)amino)-3-(phenylthio)propyl)-L-aspartic Acid] | 0.0023 ± 0.0019 | 58 ± 5 | > 500 | >64 |  |  |  |  |  | 
N[C@@H](CN[C@@H](CN[C@@H](Cc1c[nH]cn1)C(=O)O)C(=O)O)C(=O)O [Compound 10, (S)-2-Amino-3-(((S)-1-carboxy-2-(((S)-1-carboxy-2-(1H-imidazol-4-yl)ethyl)amino)ethyl)amino)propanoic Acid] |  | 21.7 ± 3.9 | 173 ± 3.9 | 8 | 136 ± 5 | > 500 | 4–8 μg/mL | 8 | subpicomolar or lower | 
N[C@@H](CN[C@@H](CN[C@@H](CCS)C(=O)O)C(=O)O)C(=O)O [Compound 13, ((S)-2-(((S)-2-Amino-2-carboxyethyl)amino)-2-carboxyethyl)-L-homocysteine] |  | > 100 | > 1000 | 64 |  |  |  |  |  | 
NC(=O)C[C@H](NC[C@H](NC[C@H](N)C(=O)O)C(=O)O)C(=O)O [Compound 16, ((S)-2-(((S)-2-Amino-2-carboxyethyl)amino)-2-carboxyethyl)-L-asparagine] | 0.001 ± 0.0001 | 18.3 ± 0.7 | > 1000 | 16 |  |  | 16 μg/mL | 32 |  | 
N=C(N)NCCC[C@H](NC[C@H](NC[C@H](N)C(=O)O)C(=O)O)C(=O)O [Compound 17, ((S)-2-(((S)-2-Amino-2-carboxyethyl)amino)-2-carboxyethyl)-L-arginine] | 0.024 ± 0.006 | > 100 | > 1000 | >64 |  |  |  |  |  | 
N[C@@H](CN[C@@H](CN[C@@H](CO)C(=O)O)C(=O)O)C(=O)O [Compound 19, (S)-2-Amino-3-(((S)-1-carboxy-2-(((S)-1-carboxy-2-hydroxyethyl)amino)ethyl)amino)propanoic Acid] | 0.0045 ± 0.00175 | 80 ± 0.7 | > 1000 | 32 |  |  |  |  |  | 
N[C@@H](CN[C@@H](CN[C@@H](Cc1ccc(O)cc1)C(=O)O)C(=O)O)C(=O)O [Compound 20, (S)-2-Amino-3-(((S)-1-carboxy-2-(((S)-1-carboxy-2-(4-hydroxyphenyl)ethyl)amino)ethyl)amino)propanoic Acid] | 0.00064 ± 0.00017 | 38 ± 1.8 | 172 ± 1.5 | 16 |  |  | 32 μg/mL | 64 |  | 
N[C@@H](CN[C@@H](CN[C@H](C(=O)O)c1ccc(O)cc1)C(=O)O)C(=O)O [Compound 22, (S)-2-Amino-3-(((S)-1-carboxy-2-(((S)-carboxy(4-hydroxyphenyl)methyl)amino)ethyl)amino)propanoic Acid] | 0.0095 ± 0.0065 | 283 ± 27.4 | 23 ± 3.6 | >64 |  |  |  |  |  | 
N[C@@H](CN[C@@H](CN[C@@H](Cc1cccs1)C(=O)O)C(=O)O)C(=O)O [Compound 23, (S)-2-Amino-3-(((S)-1-carboxy-2-(((S)-1-carboxy-2-(thiophen-2-yl)ethyl)amino)ethyl)amino)propanoic Acid] | 0.0042 ± 0.0025 | 42.2 ± 4.1 | 9.7 ± 1.7 | 64 |  |  |  |  |  | > 8
